Assay outcomes as filed in PubChem.
Shown is part of a subset that was picked to be rich in hits.
Redox H2O2 prof – compounds producing H2O2 with reducing agent – biochemical, NIH compound library profiling, artefact control for MLSCN library redox annotation, primary screen | hit rate 0.03% among 200,000 | activation, % at 10 µM | DTT-dependent redox cycling H2O2, phenol red/HRP absorbance; 100% = 100 µM peroxide control, 0% = buffer | AID 878;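 active = activation of at least 50% relative to the plate's high and low controls in the primary single-dose screen; inactive = activation below 50%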;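 also: compound incubated with DTT at 0.8 mM final as the reducing agent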
Lmaj promast – reduces viability of Leishmania major promastigotes; hit rate 9% among 200,000; inhibition, % at 10 µM; resazurin fluorescence viability; in the data active = inhibition above about 50%;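 also: promastigotes grown with compound for 44 hours at 28 °C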
MPTP inh – permeability transition pore inhibition; inhibition, % at 10 µM; isolated mouse mitochondria, Ca2+ swelling absorbance, 30 min; hit rate 1.4% among 360,000; AID 602449;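 active = inhibition of 50% or more, scaled per plate between neutral and stimulator controls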;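 also: 0% = DMSO wells given calcium and 100% = 1 mM EGTA wells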
T cruzi repl – T. cruzi replication inhibition; T. cruzi beta-gal in NIH3T3, luminescence, 90 h; inhibition, % (concentration not given with the values); hit rate 1.4% among 300,000; AID 1885;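 active = mean inhibition across valid replicates above about 55%, limit read from the data; inconclusive = mean below that limit but half or more replicates reach it; inactive = mean below it, under half of replicates reach it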;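 also: signal also drops with host cell toxicity which is not excluded here; 0% = plate median of DMSO wells and 100% = zero luminescence signal; higher percent means less beta-gal luminescence so fewer parasites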
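Assay system: NIH/3T3 fibroblasts plus reporter T. cruzi. Amount: NIH/3T3 cells, 5,000 per well. Buffer or medium: DMEM, 2% fetal bovine serum. Doses: compound pinned at 50 nL/well, DMSO. Schedule: ≥90 h infection period, 3 h prior cell attachment. Signal: luminescent β-galactosidase signal after 60 min lysis. Read-out: parasite load inhibition, %.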
Lipid droplet – modulators of hepatic lipid droplet formation | inhibition, % at 6.5 µM | hit rate 0.4% among 240,000 | AML12 mouse hepatocytes, oleate lipid droplets, BODIPY imaging;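 active = lipid droplet intensity inhibited by at least 50%, with more than 500 cells counted; inconclusive = wells with under 300 cells, treated as cytotoxic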
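Assay system: AML12 hepatocytes (mouse); Probe or stimulus: oleic acid at 100 µM to induce lipid droplet formation; Dosing: compound at 6.5 µM only; Schedule: compound with oleate, overnight; Detection: fluorescence imaging, 20x objective, two fields per well; Measure: % inhibition of lipid droplet signal.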
* hit, by the source's call; ? = inconclusive; / = not tested or not shown.

SMILES	Redox H2O2 prof	Lmaj promast	MPTP inh	T cruzi repl	Lipid droplet
O=C(O)c1cccc(S(=O)(=O)N2CCCC2)c1	2	-3	-1	-11	/
CC(C)CN(CC(C)C)C(=O)CCCC(=O)N(CC(C)C)CC(C)C	-1	-3	1	-2	0
Cc1nn(Cc2ccccc2)c(C)c1NC(=O)CSc1nc2c(c(C(F)(F)F)n1)CCc1ccccc1-2	0	68*	0	38	-2
COC(=O)C1CCN(C(=O)C2CCN(C(=O)[C@@H](NS(=O)(=O)c3ccc(C)cc3)C(C)C)CC2)CC1	/	/	-2	20	-4
CC(C)n1c(-c2ccc(N(C)C)cc2)nc2ccccc21	2	50*	3	/	/
CCc1ccc(N(CC(=O)Nc2ccccc2C(=O)N2CCOCC2)S(C)(=O)=O)cc1	0	51*	3	-3	-6
CC(O)C(NS(=O)(=O)c1ccc(Cl)cc1)C(=O)OCC(=O)c1ccc2c(c1)NC(=O)CO2 (stereo unspecified)	/	/	1	/	/
S=C(NCCc1ccccc1)N1CCc2ccccc2C1	0	78*	9	7	10
CCCC[n+]1ccc(-c2nc3ccc([N+](=O)[O-])cc3[nH]2)cc1	0	3	1	-7	29
COc1ccc(-n2c(=O)c(CCC(=O)N3CCC(C)CC3)nc3ccccc32)cc1	/	/	0	/	/
Cc1oc(-c2cccs2)nc1CN1CCC(CO)(CCOc2ccccc2)CC1	-1	73*	0	17	2
CSc1ccccc1-c1nc(-c2ccncc2)no1	/	/	0	13	/
CCN(CC)CCNC(=O)C1c2cc(OC)c(OC)cc2C(=O)N(C)C1c1cccs1 (stereo unspecified)	0	-5	-1	-15	9
O=C(Cn1c2c(sc1=O)C1c3ccccc3OCC1CS2)Nc1ccc(Cl)c(Cl)c1 (stereo unspecified)	0	96*	15	17	-2
CCOC(=O)c1c(C)[nH]c(C)c1C(=O)COC(=O)Cc1ccc(OC)c(OC)c1	/	/	1	/	/
Cc1cccc(C(=O)CC(=O)c2cc(Cl)ccc2O)c1	0	99*	41	31	9
CC(C)CCN1CCN(Cc2nc3ccccc3s2)CC1CCO (stereo unspecified)	-1	82*	1	44	-6
COc1ccccc1CN1CCC(CNS(=O)(=O)c2cc(-c3onc(C)c3C)ccc2OC)CC1	/	/	6	35	-53
O=C(Nc1ccccc1)N(Cc1ccccc1)CC(O)C(F)(F)F (stereo unspecified)	20	-7	-4	-9	/
COc1ccccc1CN1CCN(Cc2nc(-c3cccs3)no2)CC1	-1	0	2	61*	-14
CCOC(=O)C1(C)CCCCCN1C(=O)c1ccc(C(F)(F)F)nc1C (stereo unspecified)	/	/	2	/	/
O=[N+]([O-])c1cc(CN2CCN(c3cccc(C(F)(F)F)c3)CC2)c2cccnc2c1O	5	99*	/	76*	-5
Clc1ccc(-n2cc(-c3ccc(Br)cc3)[n+]3c2CCCCC3)cc1	/	/	4	42	1
O=C(O)CC/C(=N/NC(=O)c1ccc(-c2ccccc2)cc1)c1ccccc1	/	/	1	2	-7
COC(=O)c1ccccc1NC(=S)N(Cc1ccc2c(c1)OCO2)Cc1cc2cc(C)ccc2[nH]c1=O	0	99*	1	43	-16
SMILES	Redox H2O2 prof	Lmaj promast	MPTP inh	T cruzi repl	Lipid droplet
COc1ccc(Cc2nc(-c3ccc(NC(=O)c4cccnc4)cc3)no2)cc1	1	-6	-2	-17	20
Cc1cccc(-n2c3nc(=O)[nH]c(=O)c-3cc3c(C)nn(-c4ccccc4)c32)c1C	1	5	1	-6	-9
O=C(Nc1cc(C(F)(F)F)ccc1Cl)C(NCc1ccccc1)c1ccccc1 (stereo unspecified)	/	92*	3	20	25
Cn1cccc1Cc1nnc(SCC(=O)Nc2cccc(F)c2)n1-c1ccc(F)cc1	-2	4	-1	-19	10
Cc1ccc2c(c1)C1CN(C)CCC1N2C(=O)COc1ccc(N(C)C(=O)C(C)(C)C)cc1 (stereo unspecified)	0	33	0	41	-8
C(=N\Nc1nc2ccccc2s1)/c1ccc2c(c1)OCO2	0	6	0	-9	23
Cc1cc(Nc2ccccc2)c2c([N+](=O)[O-])ccc(C)c2n1	0	26	0	61*	16
COc1ccc(/C=C/C(=O)NC(=S)Nc2ccc(C(=O)O)cc2)cc1	0	69*	1	0	-2
Cn1c(-c2c(N)n(C3CCCC3)c3nc4ccccc4nc23)nc2ccccc21	2	-18	26	73*	/
Cc1cccc(-c2cc3nc4c(c(N5CCOCC5)n3n2)CCCC4)c1	2	57*	0	43	-4
COc1ccc(C)cc1Nc1n[n+](-c2ccccc2)c(-c2ccc(OC)c(OC)c2OC)s1	/	/	34	55*	/
CCN1CCN(C(=O)CN(C)S(=O)(=O)c2ccc(OC)c(C)c2)CC1	0	98*	0	-7	10
CCn1cc(C(=O)NCCc2ccc(Cl)cc2)c(=O)c2cc(S(=O)(=O)N(C)C)ccc21	/	/	1	-2	0
COc1ccc(CCNC(=O)CSc2nnc(-c3ccc(F)cc3)c3ccccc23)cc1OC	1	65*	0	11	-16
Cc1nc2c(C#N)c(C)[nH]n2c(=O)c1Cc1ccccc1	3	87*	0	3	/
Cc1cccc(NC(=S)NC2CCCC2)c1	1	33	0	-6	28
CCOC(=O)c1c(-c2ccccc2)oc2ccc(O)c(CN3CCCC3)c12	1	99*	8	42	/
CCOC(=O)C1=C(C)NC2=C(C(=O)c3ccccc32)C1c1cccc2ccccc12 (stereo unspecified)	/	/	7	29	27
CCC1CCCCN1S(=O)(=O)c1ccc(NC(=O)C2CCCO2)cc1 (stereo unspecified)	/	/	1	4	5
CCn1c(=O)n(CC)c2cc(S(=O)(=O)N3CCc4ccccc43)ccc21	-4	87*	4	0	-4
O=C(NCc1ccncc1)[C@@H]1CCCN1C(=O)[C@H]1CCCN1C(=O)c1c(F)cccc1F	/	/	0	/	/
COc1cc(/C=C(\C#N)c2nc3ccccc3[nH]2)c([N+](=O)[O-])cc1OCc1ccccc1	-10	90*	-3	47	/
Cc1oc(-c2ccc(Cl)cc2)nc1CS(=O)CC(=O)NCCCN(C)C1CCCCC1 (stereo unspecified)	0	100*	0	40	5
N#CCCN/N=C(\Cc1nc2ccccc2[nH]1)c1ccccc1	0	3	2	-2	/
COC(=O)c1cc(NC2c3ncccc3C(=O)N2Cc2ccccc2)cc(C(=O)OC)c1 (stereo unspecified)	0	53*	-1	-2	/
O=S(=O)(NC1CCN(S(=O)(=O)c2c(F)cccc2F)CC1)c1ccc2c(c1)OCCO2	/	/	0	/	/
COc1ccc(N(CC(=O)NC2CCCCC2)S(=O)(=O)c2cccnc2)cc1	-1	-1	-2	-8	/
COc1ccc(NC(=O)c2cc(S(=O)(=O)N3CCCCC3)c[nH]2)cc1Cl	/	/	-1	-5	10
